From ChEMBL document CHEMBL2384911 (Bioorg Med Chem, 2013) come the findings set out here.

The target of series [1] is Bcr/Abl fusion protein (Homo sapiens) (UniProt P00519+P11274). Briefly: Inhibition of human BCR-ABL1 autophosphorylation expressed in mouse BA/F3 cells at < 3000 nM by ELISA. The class given is cell-based. The following applies: BaF3.
Series [2] deals with Mast/stem cell growth factor receptor Kit (Homo sapiens), P10721 [K642E]. Briefly: Inhibition of KIT K642E mutant autophosphorylation (unknown origin) expressed in human GIST882 cells at < 3000 nM by ELISA. The class given is cell-based.
Mast/stem cell growth factor receptor Kit (Homo sapiens), P10721 [K642E], sequence (P10721 whole entry K642E, the tested form may be a part): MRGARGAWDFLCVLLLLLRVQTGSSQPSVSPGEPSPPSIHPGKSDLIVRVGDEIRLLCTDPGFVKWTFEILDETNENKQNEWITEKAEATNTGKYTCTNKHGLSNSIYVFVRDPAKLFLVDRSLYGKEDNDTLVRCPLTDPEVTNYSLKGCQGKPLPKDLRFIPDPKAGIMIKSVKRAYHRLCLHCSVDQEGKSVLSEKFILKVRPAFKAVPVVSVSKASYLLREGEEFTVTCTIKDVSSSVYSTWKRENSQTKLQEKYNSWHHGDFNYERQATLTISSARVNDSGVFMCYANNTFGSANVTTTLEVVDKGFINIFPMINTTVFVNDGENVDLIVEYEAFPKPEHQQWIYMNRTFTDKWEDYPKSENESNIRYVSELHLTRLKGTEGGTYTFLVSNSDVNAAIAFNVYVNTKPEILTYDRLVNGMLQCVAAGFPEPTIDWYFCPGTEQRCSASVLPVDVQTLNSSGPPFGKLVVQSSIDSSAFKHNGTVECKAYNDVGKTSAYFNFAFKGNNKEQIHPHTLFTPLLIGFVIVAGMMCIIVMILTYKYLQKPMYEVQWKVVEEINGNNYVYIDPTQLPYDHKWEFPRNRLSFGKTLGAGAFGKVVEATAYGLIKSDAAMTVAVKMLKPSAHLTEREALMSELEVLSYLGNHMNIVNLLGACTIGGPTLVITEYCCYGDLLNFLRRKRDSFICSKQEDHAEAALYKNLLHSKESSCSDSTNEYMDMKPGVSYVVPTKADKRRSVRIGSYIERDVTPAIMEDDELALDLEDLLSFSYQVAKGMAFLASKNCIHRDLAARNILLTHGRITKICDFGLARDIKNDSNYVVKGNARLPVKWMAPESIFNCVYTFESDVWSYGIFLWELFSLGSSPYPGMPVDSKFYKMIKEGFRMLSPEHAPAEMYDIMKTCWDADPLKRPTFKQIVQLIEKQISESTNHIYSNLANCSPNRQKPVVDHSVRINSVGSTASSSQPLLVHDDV
Series [3] addresses T1, Bcr/Abl fusion protein (Homo sapiens, UniProt P00519). Briefly: Inhibition of human BCR-ABL1 autophosphorylation expressed in mouse BA/F3 cells by ELISA. The format is cell-based, BaF3.
The target in series [4] is Mast/stem cell growth factor receptor Kit (Homo sapiens, UniProt P10721, K642E). In words: Inhibition of KIT K642E mutant autophosphorylation (unknown origin) expressed in human GIST882 cells by ELISA. The format is cell-based.
Mast/stem cell growth factor receptor Kit, sequence (P10721 26-976 K642E limits assumed): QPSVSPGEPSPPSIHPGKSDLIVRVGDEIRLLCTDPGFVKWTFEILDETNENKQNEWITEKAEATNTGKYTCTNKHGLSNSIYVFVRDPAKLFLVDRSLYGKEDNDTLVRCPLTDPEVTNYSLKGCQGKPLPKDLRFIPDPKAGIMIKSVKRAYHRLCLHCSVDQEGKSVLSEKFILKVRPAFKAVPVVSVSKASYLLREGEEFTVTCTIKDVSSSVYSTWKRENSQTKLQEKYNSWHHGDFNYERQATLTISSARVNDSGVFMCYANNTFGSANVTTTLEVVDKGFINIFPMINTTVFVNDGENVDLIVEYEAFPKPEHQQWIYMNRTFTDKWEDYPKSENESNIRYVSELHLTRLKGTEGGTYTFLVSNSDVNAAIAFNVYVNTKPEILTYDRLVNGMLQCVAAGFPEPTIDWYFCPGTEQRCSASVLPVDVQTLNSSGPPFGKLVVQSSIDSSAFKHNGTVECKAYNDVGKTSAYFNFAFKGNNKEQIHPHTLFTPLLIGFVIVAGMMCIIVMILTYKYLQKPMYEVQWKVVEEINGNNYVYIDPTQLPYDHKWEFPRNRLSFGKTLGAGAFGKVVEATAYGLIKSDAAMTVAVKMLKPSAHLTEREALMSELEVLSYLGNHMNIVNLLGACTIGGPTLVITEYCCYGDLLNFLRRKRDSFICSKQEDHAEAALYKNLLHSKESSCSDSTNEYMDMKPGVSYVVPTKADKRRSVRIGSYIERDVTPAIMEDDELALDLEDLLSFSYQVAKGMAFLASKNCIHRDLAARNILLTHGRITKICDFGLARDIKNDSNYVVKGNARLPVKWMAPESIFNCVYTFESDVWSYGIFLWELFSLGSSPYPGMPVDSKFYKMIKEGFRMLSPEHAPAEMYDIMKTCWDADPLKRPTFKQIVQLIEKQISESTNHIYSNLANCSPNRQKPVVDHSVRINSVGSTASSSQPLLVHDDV
In series [5] the target is T1, Bcr/Abl fusion protein. Briefly: Inhibition of human BCR-ABL1 expressed in mouse BA/F3 cells assessed as cell growth inhibition by ATP-depletion assay. The class given is cell-based, BaF3.
For series [6], the target named is T1, Bcr/Abl fusion protein. Briefly: Inhibition of human BCR-ABL1 (unknown origin) expressed in mouse 32D cells. The class given is cell-based.
A further series concerns Rattus norvegicus. Briefly: AUC (0 to 48 hrs) in Sprague-Dawley rat assessed as N-[4-Methyl-3-[[4-(3-pyridinyl)-2-pyrimidinyl]amino]-phenyl]-4-(1-piperazinylmethyl)benzamide at 1 mg/kg, iv administered as bolus dose. The class given is ADME, organism-based, Plasma. Set-up: time < 48 hr, dose 1 mg/kg, route intravenous. Conditions: in vivo. A digest of the protocol: (§1)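 Single IV bolus into femoral vein, 1 mg/kg in 0.5 mL/kg vehicle (30% NMP, 70% PEG200). Serial blood samples taken from femoral artery for up to 48 h, stored at −20 °C. Proteins precipitated with CH3CN containing internal standard, then LC/MS/MS with ESI; LLOQ 0.4 ng mL. Parameters from non-compartmental analysis.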

Series [7] deals with Liver microsomes. In words: Metabolic stability in human liver microsomes assessed as compound remaining by capillary-HPLC/MS analysis. The class given is ADME, Microsome. A digest of the protocol:
(§2)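 Parent compound added from 2 mM DMSO stock to liver microsomes (20 mg protein/mL) in 100 mM phosphate buffer pH 7.4 with alamethicin and UDPGA. Pre-incubated 3 min at 37 °C, started with NADPH-regenerating system, run up to 60 min at 37 °C. Stopped with ice-cold CH3CN, centrifuged, diluted, analysed by capillary-HPLC/MS; peak areas not corrected for response factors.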

A further series in a line: in vivo. The following applies: Sprague-Dawley, rat, plasma, iv, 1 mg/kg.
Series [8] has as its system Liver microsomes. Briefly: Metabolic stability in rat liver microsomes assessed as compound remaining by capillary-HPLC/MS analysis. The format is ADME, Microsome. A digest of the protocol: as §2
The nature of series [9]: AUC (0 to 48 hrs) in Sprague-Dawley rat at 1 mg/kg, iv administered as bolus dose. The class given is ADME, organism-based. Set-up: time < 48 hr, dose 1 mg/kg, route intravenous. Conditions: plasma. A digest of the protocol: as §1

Structures are written as SMILES. Calls of active or inactive are those of the source. The rule behind the calls is not given here.

Bcr/Abl fusion protein (Homo sapiens), sequence (P00519 whole entry, looked up, the tested form may be a part): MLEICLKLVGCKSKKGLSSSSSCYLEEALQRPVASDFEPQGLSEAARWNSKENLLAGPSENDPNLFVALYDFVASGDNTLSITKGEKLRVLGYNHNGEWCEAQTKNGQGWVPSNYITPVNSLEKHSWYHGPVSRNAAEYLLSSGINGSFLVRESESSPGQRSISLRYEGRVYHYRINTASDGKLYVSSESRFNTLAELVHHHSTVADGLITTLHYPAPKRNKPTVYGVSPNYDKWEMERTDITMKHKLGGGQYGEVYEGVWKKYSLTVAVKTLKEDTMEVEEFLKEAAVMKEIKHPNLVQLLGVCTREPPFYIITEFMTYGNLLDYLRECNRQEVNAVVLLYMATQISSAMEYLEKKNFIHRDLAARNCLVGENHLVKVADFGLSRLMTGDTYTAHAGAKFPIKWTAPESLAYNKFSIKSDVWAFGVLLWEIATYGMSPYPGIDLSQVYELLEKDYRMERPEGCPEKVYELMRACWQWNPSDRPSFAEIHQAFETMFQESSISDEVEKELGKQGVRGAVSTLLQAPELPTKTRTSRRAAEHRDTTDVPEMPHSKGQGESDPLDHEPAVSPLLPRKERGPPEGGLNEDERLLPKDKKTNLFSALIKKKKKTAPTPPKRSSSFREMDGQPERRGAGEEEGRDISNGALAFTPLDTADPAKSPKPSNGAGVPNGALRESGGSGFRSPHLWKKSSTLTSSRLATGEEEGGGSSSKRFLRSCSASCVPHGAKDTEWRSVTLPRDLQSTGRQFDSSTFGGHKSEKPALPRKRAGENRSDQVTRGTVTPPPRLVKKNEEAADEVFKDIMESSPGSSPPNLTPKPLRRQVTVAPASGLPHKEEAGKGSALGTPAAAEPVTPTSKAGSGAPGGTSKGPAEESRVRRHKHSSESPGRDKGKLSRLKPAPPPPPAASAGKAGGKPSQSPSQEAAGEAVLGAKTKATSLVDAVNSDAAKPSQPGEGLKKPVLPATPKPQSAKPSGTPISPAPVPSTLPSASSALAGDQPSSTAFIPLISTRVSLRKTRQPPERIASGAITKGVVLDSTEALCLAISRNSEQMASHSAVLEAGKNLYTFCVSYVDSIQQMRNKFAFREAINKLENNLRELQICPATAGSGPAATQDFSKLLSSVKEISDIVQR
Bcr/Abl fusion protein (Homo sapiens), sequence (P11274 whole entry, looked up, the tested form may be a part): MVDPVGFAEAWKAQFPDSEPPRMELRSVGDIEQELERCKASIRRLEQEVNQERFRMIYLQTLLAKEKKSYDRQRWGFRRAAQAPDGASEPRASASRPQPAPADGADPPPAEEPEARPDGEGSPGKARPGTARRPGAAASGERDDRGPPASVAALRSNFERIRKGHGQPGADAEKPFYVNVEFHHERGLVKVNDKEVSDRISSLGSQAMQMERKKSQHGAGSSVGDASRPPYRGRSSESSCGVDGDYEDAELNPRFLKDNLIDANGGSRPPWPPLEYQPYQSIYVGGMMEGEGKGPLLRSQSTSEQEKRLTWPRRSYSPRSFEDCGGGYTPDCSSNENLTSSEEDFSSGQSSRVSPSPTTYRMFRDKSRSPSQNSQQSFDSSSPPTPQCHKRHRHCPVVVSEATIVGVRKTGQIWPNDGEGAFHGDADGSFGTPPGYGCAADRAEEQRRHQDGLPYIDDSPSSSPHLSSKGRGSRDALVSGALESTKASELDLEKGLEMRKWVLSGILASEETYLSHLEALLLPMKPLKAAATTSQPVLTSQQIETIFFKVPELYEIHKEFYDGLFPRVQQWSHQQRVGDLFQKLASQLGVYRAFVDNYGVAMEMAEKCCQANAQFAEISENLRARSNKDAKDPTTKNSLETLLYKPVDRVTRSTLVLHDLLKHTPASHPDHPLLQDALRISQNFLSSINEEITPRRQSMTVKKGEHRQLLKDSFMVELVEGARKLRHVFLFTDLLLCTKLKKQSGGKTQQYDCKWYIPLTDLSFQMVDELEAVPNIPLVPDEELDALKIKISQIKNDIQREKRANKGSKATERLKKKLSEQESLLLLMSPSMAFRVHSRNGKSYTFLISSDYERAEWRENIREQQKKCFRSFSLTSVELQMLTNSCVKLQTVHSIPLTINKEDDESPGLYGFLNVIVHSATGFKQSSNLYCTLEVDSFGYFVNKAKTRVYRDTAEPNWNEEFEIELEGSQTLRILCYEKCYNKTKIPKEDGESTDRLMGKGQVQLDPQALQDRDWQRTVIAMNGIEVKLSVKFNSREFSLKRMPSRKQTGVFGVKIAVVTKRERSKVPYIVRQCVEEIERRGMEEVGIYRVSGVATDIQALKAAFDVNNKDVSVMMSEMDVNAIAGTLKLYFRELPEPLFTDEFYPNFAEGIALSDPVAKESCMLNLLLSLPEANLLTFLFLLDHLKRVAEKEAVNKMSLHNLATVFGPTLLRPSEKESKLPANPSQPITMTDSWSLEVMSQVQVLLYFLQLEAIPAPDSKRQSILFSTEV
T1 sequence (P00519 whole entry, the tested form may be a part): as the sequence (P00519 whole entry, looked up, the tested form may be a part) above
T1 sequence (P11274 whole entry, further chain, the tested form may be a part): as the sequence (P11274 whole entry, looked up, the tested form may be a part) above

For the compound `Cc1ccc(NC(=O)c2ccc(CN3CCN(C=O)CC3)cc2)cc1Nc1nccc(-c2cccnc2)n1`, the inhibition entry in series [1] and in series [2] was “inactive” in each case.

Regarding `CC(=O)N1CCN(Cc2ccc(C(=O)Nc3ccc(C)c(Nc4nccc(-c5cccnc5)n4)c3)cc2)CC1`, the inhibition entry in [1] and in series [2] was “inactive” throughout.

Regarding `Cc1ccc(NC(=O)c2ccc(CN3CCNCC3)cc2)cc1Nc1nccc(-c2cccnc2)n1`, the IC50 is 2230 nM against Bcr/Abl fusion protein [3], 342 nM in series [4], 1560 nM at Bcr/Abl fusion protein [5] and 512 nM against Bcr/Abl fusion protein [6].

On to `Cc1ccc(NC(=O)c2ccc(CN3CCN(C)CC3)cc2)cc1Nc1nccc(-c2cccnc2)n1` [IMATINIB], for which the AUC in the series with Rattus norvegicus stood at 0.0339 µM·h; in “in vivo”, 1.97 µM·h. Also, the Stability with Liver microsomes [7] amounted to 67.3%; in the series with Liver microsomes [8], 77.2%. The compound also had an AUC(0-t) at 48 h in series [9] of 1.42 µM·h.

For `[2H]C([2H])([2H])N1CCN(Cc2ccc(C(=O)Nc3ccc(C)c(Nc4nccc(-c5cccnc5)n4)c3)cc2)CC1`, the AUC worked out at 0.011 µM·h in the series with Rattus norvegicus and 1.85 µM·h in “in vivo”. In addition, the Stability turned out to be 81.9% with Liver microsomes [7] and 80.9% with Liver microsomes [8]. Further, in series [9], the AUC(0-t) at 48 h worked out at 1.15 µM·h.

`Cc1ccc(NC(=O)c2ccc(CN3CCN(C)C(=O)C3)cc2)cc1Nc1nccc(-c2cccnc2)n1`: the inhibition entry in [1] and in series [2] was “inactive” throughout.
